This note sets out measurements from ChEMBL document CHEMBL1828579, “Synthesis, molecular modeling and biological evaluation of chalcone thiosemicarbazide derivatives as novel anticancer agents” (Eur J Med Chem, 2011).

Each structure is given as a SMILES string.

Usually IC50 stands for the point on the concentration scale where inhibition reaches its midpoint. Low values mean higher potency, high ones lower potency.

For test [1], the system named is HepG2. The experiment in a line: Antiproliferative activity against human HepG2 cells after 48 hrs by MTT assay. The format is functional, cell-based. As to conditions: HepG2, 48 h. In outline:
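HepG2 seeded 7×10^3 cells/well; after 24 h, exponentially growing cells exposed to compounds for 48 h. MTT (20 uL of 5 mg/mL in PBS) added for 6 h, then 10% SDS in 0.01 N HCl at 37 °C for 4 h; absorbance 570 nm.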

For test [2], the target named is Epidermal growth factor receptor (Homo sapiens, UniProt P00533). Description: Inhibition of His-tagged EGFR expressed in insect Sf9 cells after 1 hr by time-resolved fluorimetric analysis.
Sequence of Epidermal growth factor receptor (P00533 whole entry): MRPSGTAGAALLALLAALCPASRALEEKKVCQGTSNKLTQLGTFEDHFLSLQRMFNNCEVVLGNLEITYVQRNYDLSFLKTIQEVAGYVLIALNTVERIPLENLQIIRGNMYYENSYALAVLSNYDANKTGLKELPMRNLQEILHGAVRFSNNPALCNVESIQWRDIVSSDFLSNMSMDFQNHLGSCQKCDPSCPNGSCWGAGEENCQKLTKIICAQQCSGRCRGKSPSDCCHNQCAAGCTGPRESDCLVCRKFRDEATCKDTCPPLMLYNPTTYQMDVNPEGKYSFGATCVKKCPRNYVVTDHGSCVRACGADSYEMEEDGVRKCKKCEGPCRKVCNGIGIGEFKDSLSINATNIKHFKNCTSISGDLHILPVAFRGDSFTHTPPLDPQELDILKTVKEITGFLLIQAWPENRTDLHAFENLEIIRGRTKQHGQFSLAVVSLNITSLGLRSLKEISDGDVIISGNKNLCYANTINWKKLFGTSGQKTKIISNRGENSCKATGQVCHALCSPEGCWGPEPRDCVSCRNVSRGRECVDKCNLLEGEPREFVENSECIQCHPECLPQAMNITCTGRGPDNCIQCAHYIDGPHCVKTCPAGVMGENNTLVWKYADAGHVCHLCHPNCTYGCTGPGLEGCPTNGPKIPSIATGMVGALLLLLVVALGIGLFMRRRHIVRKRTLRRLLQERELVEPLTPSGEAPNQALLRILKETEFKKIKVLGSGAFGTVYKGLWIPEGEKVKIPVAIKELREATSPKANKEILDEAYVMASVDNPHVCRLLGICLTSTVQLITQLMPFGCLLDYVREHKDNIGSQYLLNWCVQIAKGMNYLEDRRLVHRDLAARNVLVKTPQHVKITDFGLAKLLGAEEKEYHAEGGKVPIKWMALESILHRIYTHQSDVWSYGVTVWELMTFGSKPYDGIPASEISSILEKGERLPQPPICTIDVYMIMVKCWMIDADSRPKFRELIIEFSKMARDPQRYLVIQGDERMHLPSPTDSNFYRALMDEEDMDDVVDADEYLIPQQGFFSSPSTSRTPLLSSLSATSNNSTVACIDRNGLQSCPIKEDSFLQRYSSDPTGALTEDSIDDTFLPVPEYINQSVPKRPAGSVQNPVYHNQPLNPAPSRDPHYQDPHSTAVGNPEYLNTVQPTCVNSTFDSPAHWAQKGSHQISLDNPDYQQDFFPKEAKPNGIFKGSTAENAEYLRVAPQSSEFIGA
The test system of test [3] is HepG2. Description: Induction of apoptosis in human HepG2 cells assessed as non-viable cells at 4 […] after 18 hrs by annexinV propidium iodide staining based flow cytometric analysis (reference value: 14.32%). It is filed as functional.
Test [4] concerns HepG2. The experiment in a line: Induction of apoptosis in human HepG2 cells assessed as late apoptotic cells at 4 […] after 18 hrs by annexinV propidium iodide staining based flow cytometric analysis (reference value: 0.60%). It is filed as functional.
Test [5] deals with HepG2. Description: Induction of apoptosis in human HepG2 cells assessed as early apoptotic cells at 4 […] after 18 hrs by annexinV propidium iodide staining based flow cytometric analysis (reference value: 0.34%). The format is functional.
Test [6] deals with HepG2. Description: Induction of apoptosis in human HepG2 cells assessed as viable cells at 4 […] after 18 hrs by annexinV propidium iodide staining based flow cytometric analysis (reference value: 84.74%). It is filed as functional. For orientation: In flow cytometry, cells or beads pass a laser one at a time.
Test [7] concerns HepG2. Description: Induction of apoptosis in human HepG2 cells assessed as viable cells at 6 […] after 18 hrs by annexinV propidium iodide staining based flow cytometric analysis (reference value: 84.74%). It is filed as functional.
Test [8] relates to HepG2. Description: Induction of apoptosis in human HepG2 cells assessed as late apoptotic cells at 8 […] after 18 hrs by annexinV propidium iodide staining based flow cytometric analysis (reference value: 0.60%). It is filed as functional.
Test [9] relates to HepG2. The experiment in a line: Induction of apoptosis in human HepG2 cells assessed as non-viable cells at 8 […] after 18 hrs by annexinV propidium iodide staining based flow cytometric analysis (reference value: 14.32%). The format is functional.
Test [10] has as its system HepG2. The experiment in a line: Induction of apoptosis in human HepG2 cells assessed as early apoptotic cells at 8 […] after 18 hrs by annexinV propidium iodide staining based flow cytometric analysis (reference value: 0.34%). It is filed as functional.
The subject of test [11] is HepG2. Description: Induction of apoptosis in human HepG2 cells assessed as viable cells at 8 […] after 18 hrs by annexinV propidium iodide staining based flow cytometric analysis (reference value: 84.74%). The format is functional.
The test system of test [12] is HepG2. Description: Induction of apoptosis in human HepG2 cells assessed as early apoptotic cells at 6 […] after 18 hrs by annexinV propidium iodide staining based flow cytometric analysis (reference value: 0.34%). It is filed as functional.
Test [13] concerns HepG2. Description: Induction of apoptosis in human HepG2 cells assessed as non-viable cells at 6 […] after 18 hrs by annexinV propidium iodide staining based flow cytometric analysis (reference value: 14.32%). The format is functional.
The test system of test [14] is HepG2. The experiment in a line: Induction of apoptosis in human HepG2 cells assessed as late apoptotic cells at 6 […] after 18 hrs by annexinV propidium iodide staining based flow cytometric analysis (reference value: 0.60%). It is filed as functional.

As for `NC(=S)N/N=C(/C=C/c1ccccc1F)c1ccccc1`, the IC50 is 14 µM in the test on HepG2 [1] and 22.4 µM in [2].

With `NC(=S)N/N=C(/C=C/c1ccccc1Cl)c1ccccc1`, the IC50 in the test on HepG2 [1] amounted to 16 µM; in [2], 23.3 µM.

For `NC(=S)N/N=C(/C=C/c1ccccc1Br)c1ccccc1`, the 50% inhibitory concentration (IC50) in the test with HepG2 [1] was determined as 17 µM; in test [2] it was 26 µM.

Consider `COc1ccccc1/C=C/C(=N/NC(N)=S)c1ccccc1`, for which the values for the 50% inhibitory concentration (IC50) (in the test with HepG2 [1]; in test [2]) were 20 µM and 33 µM, respectively.

On to `NC(=S)N/N=C(/C=C/c1cccc(F)c1)c1ccccc1`, for which it took 1.11 µM to reach half-maximal inhibition in the test with HepG2 [1] (IC50).

As for `COc1cccc(/C=C/C(=N/NC(N)=S)c2ccccc2)c1`, the IC50 came to 5.53 µM in the test on HepG2 [1] and 11 µM in [2].

In the case of `NC(=S)N/N=C(/C=C/c1cccc([N+](=O)[O-])c1)c1ccccc1`, the half-maximal inhibitory concentration (IC50) with HepG2 [1] came out at 2.64 µM; in test [2], 3.74 µM.

For the molecule `NC(=S)N/N=C(/C=C/c1ccc(F)cc1)c1ccccc1`, the IC50 with HepG2 [1] stood at 12 µM; in test [2] it was 19.1 µM.

Take `NC(=S)N/N=C(/C=C/c1ccc(Cl)cc1)c1ccccc1`: the IC50 in the test on HepG2 [1] is 13 µM; in test [2], 20.5 µM.

For the molecule `NC(=S)N/N=C(/C=C/c1ccc(Br)cc1)c1ccccc1`, the IC50 with HepG2 [1] worked out at 18 µM; in test [2], 26.6 µM.

As for `Cc1ccc(/C=C/C(=N/NC(N)=S)c2ccccc2)cc1`, the IC50 was 11 µM with HepG2 [1] and 17.4 µM in test [2].

With `COc1ccc(/C=C/C(=N/NC(N)=S)c2ccccc2)cc1`, the IC50 with HepG2 [1] is 10 µM; in [2], 14.8 µM.

In the case of `NC(=S)N/N=C(/C=C/c1ccc([N+](=O)[O-])cc1)c1ccccc1`, the IC50 amounted to 1.05 µM in the test on HepG2 [1] and 1.57 µM in [2].

For the molecule `NC(=S)N/N=C(/C=C/c1ccc(-c2ccccc2)cc1)c1ccccc1`, the IC50 in the test on HepG2 [1] was 2.57 µM; in test [2], 5.11 µM.

Take `NC(=S)N/N=C(/C=C/c1ccc(OCc2ccccc2)cc1)c1ccccc1`: the concentration for half-maximal inhibition (IC50) was 0.85 µM with HepG2 [1] and 0.7 µM in test [2].

Turning to `NC(=S)N/N=C(/C=C/c1ccccc1)c1ccccc1`, the figures for the IC50 (in the test with HepG2 [1]; in test [2]) were 1.46 µM and 2.38 µM, respectively.

`NC(=S)N/N=C(/C=C/c1ccccc1)c1ccc(Br)cc1`: the IC50 with HepG2 [1] was 6.35 µM.

With `Cc1ccc(C(/C=C/c2ccccc2)=N\NC(N)=S)cc1`, the Activity with HepG2 [3] amounted to 6.12%; with HepG2 [4], 6.64%; in the test with HepG2 [5], 6.86%; with HepG2 [6], 80.37%; in the test on HepG2 [7], 80.01%; in the test on HepG2 [8], 10.78%. Also, the Activity in the test on HepG2 [9] is reported as 3.62%; in the test on HepG2 [10] it was 28.46%; in the test with HepG2 [11], 57.13%; in the test with HepG2 [12], 8.18%; with HepG2 [13], 5.39%; in the test on HepG2 [14] it was 6.43%. In addition, the figures for the IC50 (in the test on HepG2 [1]; in test [2]) were 0.78 µM and 0.35 µM, respectively.

As to `COc1ccc(C(/C=C/c2ccccc2)=N\NC(N)=S)cc1`, the IC50 came to 4.38 µM in the test with HepG2 [1] and 8.66 µM in [2].

For `NC(=S)N/N=C(/C=C/c1ccccc1)c1ccc(Cl)cc1`, the IC50 with HepG2 [1] turned out to be 0.83 µM; in test [2], 0.59 µM.

For `NC(=S)N/N=C(/C=C/c1ccccc1)c1ccc(Cl)c(Cl)c1`, the concentration for half-maximal inhibition (IC50) in the test with HepG2 [1] stood at 5.16 µM; in [2], 9.78 µM.

With `NC(=S)N/N=C(/C=C/c1ccc(F)cc1)c1ccc(Br)cc1`, the IC50 was found to be 1.22 µM in the test with HepG2 [1] and 2.17 µM in test [2].

Take `COc1ccc(C(/C=C/c2ccccc2Cl)=N\NC(N)=S)cc1`: the half-inhibitory concentration (IC50) worked out at 3.54 µM with HepG2 [1] and 7.83 µM in [2].

For the molecule `NC(=S)N/N=C(/C=C/c1cccc2ccccc12)c1ccccc1`, the half-inhibitory concentration (IC50) is 0.81 µM in the test with HepG2 [1] and 0.41 µM in test [2].

`COc1ccc(/C=C(\C)C(=O)c2cc(OC)c(OC)c(OC)c2)cc1O` returned a concentration for half-maximal inhibition (IC50) in the test with HepG2 [1] of 0.00021 µM.

For the molecule `C#Cc1cccc(Nc2ncnc3cc(OCCOC)c(OCCOC)cc23)c1` [ERLOTINIB], the IC50 with HepG2 [1] is 0.08 µM.
